Laboratory results taken from ChEMBL document CHEMBL4842372, “Discovery of ARD-2585 as an Exceptionally Potent and Orally Active PROTAC Degrader of Androgen Receptor for the Treatment of Advanced Prostate Cancer” (J Med Chem, 2021).
Active and inactive are the calls of the source. The calls are words filed in the database; no cut-off is given here.

What was measured:
VCaP [1] = assay: Growth inhibition of human VCaP cells assessed as cell viability by WST-8 assay; format: functional, cell-based
[2] = Oral bioavailability in SCID mouse at 3 mg/kg by LC-MS/MS analysis; format: ADME, organism-based; conditions: in vivo
[3] = Drug distribution in plasma of CB17:SCID mouse xenografted with human VCaP cells at 20 mg/kg, po measured at 6 hrs by LCMS analysis; format: ADME, organism-based
How it was run: (§1)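 Tumor-bearing male CB17 SCID mice (VCaP xenografts) given one 20 mg/kg oral dose in 100% PEG200, three mice per time point; plasma, tumor, liver, kidney, prostate and heart taken at 1, 6 and 24 h; tissues homogenised in water/acetonitrile, protein precipitated with cold acetonitrile, drug quantified by LC–MS/MS; ratios are tissue over plasma level.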

[4] = Drug distribution in plasma of CB17:SCID mouse xenografted with human VCaP cells at 20 mg/kg, po measured at 24 hrs by LCMS analysis; format: ADME, organism-based; how it was run: as §1
[5] = Drug distribution in prostate gland of CB17:SCID mouse xenografted with human VCaP cells at 20 mg/kg, po measured at 6 hrs by LCMS analysis; format: ADME, organism-based; conditions: read-out: Drug uptake; how it was run: as §1
[6] = Drug distribution in prostate gland of CB17:SCID mouse xenografted with human VCaP cells at 20 mg/kg, po measured at 24 hrs by LCMS analysis; format: ADME, organism-based; conditions: read-out: Drug uptake; how it was run: as §1
[7] = Drug distribution in tumor of CB17:SCID mouse xenografted with human VCaP cells at 20 mg/kg, po measured at 6 hrs by LCMS analysis; format: ADME, organism-based, Neoplasm; conditions: read-out: Drug uptake; how it was run: as §1
[8] = Drug distribution in tumor of CB17:SCID mouse xenografted with human VCaP cells at 20 mg/kg, po measured at 24 hrs by LCMS analysis; format: ADME, organism-based, Neoplasm; conditions: read-out: Drug uptake; how it was run: as §1
[9] = target: Protein cereblon/Androgen receptor (Homo sapiens, UniProt P10275+Q96SW2); assay: Protac activity at CRBN/AR in human VCaP cells assessed as AR degradation after 24 hrs by Western blot analysis; format: cell-based
Protein cereblon/Androgen receptor (Homo sapiens, UniProt P10275+Q96SW2), sequence (P10275 whole entry): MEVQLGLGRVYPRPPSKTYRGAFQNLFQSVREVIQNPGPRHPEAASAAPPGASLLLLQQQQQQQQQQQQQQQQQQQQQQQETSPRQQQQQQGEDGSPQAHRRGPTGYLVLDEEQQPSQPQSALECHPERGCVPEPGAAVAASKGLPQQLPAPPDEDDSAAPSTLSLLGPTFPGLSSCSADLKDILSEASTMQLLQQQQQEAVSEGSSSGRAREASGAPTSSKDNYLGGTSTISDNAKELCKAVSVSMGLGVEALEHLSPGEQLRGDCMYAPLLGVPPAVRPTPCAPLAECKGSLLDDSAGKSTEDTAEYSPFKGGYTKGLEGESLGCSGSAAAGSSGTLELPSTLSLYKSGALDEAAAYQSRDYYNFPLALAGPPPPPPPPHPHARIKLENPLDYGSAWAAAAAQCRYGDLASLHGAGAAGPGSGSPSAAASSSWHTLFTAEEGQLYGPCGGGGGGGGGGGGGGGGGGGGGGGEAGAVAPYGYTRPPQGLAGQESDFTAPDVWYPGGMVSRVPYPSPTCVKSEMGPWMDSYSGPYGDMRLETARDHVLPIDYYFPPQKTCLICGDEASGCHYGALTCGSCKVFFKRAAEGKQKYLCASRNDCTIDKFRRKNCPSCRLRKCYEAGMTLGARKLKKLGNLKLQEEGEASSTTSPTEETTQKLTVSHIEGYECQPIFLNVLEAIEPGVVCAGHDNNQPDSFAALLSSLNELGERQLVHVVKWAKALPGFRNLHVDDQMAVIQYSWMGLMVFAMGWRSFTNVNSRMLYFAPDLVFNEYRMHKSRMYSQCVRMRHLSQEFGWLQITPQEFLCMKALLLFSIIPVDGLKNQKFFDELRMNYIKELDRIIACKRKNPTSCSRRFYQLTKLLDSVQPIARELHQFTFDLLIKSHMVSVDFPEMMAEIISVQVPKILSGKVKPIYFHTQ
Protein cereblon/Androgen receptor (Homo sapiens, UniProt P10275+Q96SW2), sequence (Q96SW2 whole entry): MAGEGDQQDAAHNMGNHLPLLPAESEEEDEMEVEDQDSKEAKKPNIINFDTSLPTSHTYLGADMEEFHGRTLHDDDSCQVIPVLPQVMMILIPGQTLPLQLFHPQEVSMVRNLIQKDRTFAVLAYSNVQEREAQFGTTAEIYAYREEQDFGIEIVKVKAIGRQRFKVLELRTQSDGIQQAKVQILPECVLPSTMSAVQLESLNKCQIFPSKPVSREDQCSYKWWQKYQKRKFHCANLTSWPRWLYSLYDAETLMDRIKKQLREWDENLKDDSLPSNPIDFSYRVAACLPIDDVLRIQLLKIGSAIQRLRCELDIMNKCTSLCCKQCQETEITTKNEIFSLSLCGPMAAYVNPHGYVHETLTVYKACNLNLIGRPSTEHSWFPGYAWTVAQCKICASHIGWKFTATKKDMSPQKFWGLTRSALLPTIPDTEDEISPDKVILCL

[10] = Half life in SCID mouse at 1 mg/kg, iv by LC-MS/MS analysis; format: ADME, organism-based; conditions: in vivo
How it was run: (§2)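 Male mice were given a single intravenous dose. Plasma drug levels were measured by a validated LC–MS/MS method (C18 column, 0.1% formic acid water/acetonitrile gradient, 0.4 mL/min). Parameters came from noncompartmental analysis.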

[11] = AUC (0 to t) in SCID mouse at 1 mg/kg, iv by LC-MS/MS analysis; format: ADME, organism-based; set-up: dose 1 mg/kg; conditions: in vivo; how it was run: as §2
[12] = Volume of distribution at steady state in SCID mouse at 1 mg/kg, iv by LC-MS/MS analysis; format: ADME, organism-based; conditions: in vivo, read-out: Vdss
How it was run: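 Male mice were used, three sacrificed per time-point, with 300 μL blood collected and plasma stored at −80 °C. Drug was quantified by a validated LC–MS/MS method on a C18 column with a 0.1% formic acid water/acetonitrile gradient at 0.4 mL/min. PK parameters were derived by noncompartmental analysis.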

[13] = Tmax in SCID mouse at 3 mg/kg, po by LC-MS/MS analysis; format: ADME, organism-based; conditions: in vivo
How it was run: (§3)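 Nontumor-bearing male mice were given a single oral gavage dose in 100% PEG200. Three mice were sacrificed per time point, and 300 μL blood was taken from each for plasma, stored at −80 °C. Drug was quantified by LC–MS/MS on a C18 column with a 0.1% formic acid water/acetonitrile gradient at 0.4 mL/min. Parameters came from noncompartmental analysis.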

[14] = Half life in SCID mouse at 3 mg/kg, po by LC-MS/MS analysis; format: ADME, organism-based; conditions: in vivo; how it was run: as §3
[15] = Cmax in SCID mouse at 3 mg/kg, po by LC-MS/MS analysis; format: ADME, organism-based; set-up: route oral, dose 3 mg/kg; conditions: in vivo; how it was run: as §3
[16] = AUC (0 to t) in SCID mouse at 3 mg/kg, po by LC-MS/MS analysis; format: ADME, organism-based; set-up: dose 3 mg/kg; conditions: in vivo; how it was run: as §3
LNCaP = assay: Growth inhibition of human LNCaP cells carrying AR T878A mutant assessed as cell viability by WST-8 assay; format: functional, cell-based
VCaP [17] = assay: Antitumor activity against human VCaP cells xenografted in CB17:SCID mouse assessed as reduction in AR protein level in tumor at 20 mg/kg, po measured for 6 to 24 hrs by Western blot analysis; format: functional, organism-based; conditions: time 6-24 hrs
How it was run: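 VCaP xenografts in male CB17 SCID mice grown to about 200 mm3; single oral gavage dose of 20 mg/kg in 100% PEG200; tumors collected at 6 and 24 h, RIPA lysates blotted for AR with GAPDH as loading control, band intensity normalised to loading control.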

[18] = target: Protein cereblon/Androgen receptor (Homo sapiens, UniProt P10275+Q96SW2, T878A); conditions: lncap
Protein cereblon/Androgen receptor (Homo sapiens, UniProt P10275+Q96SW2, T878A), sequence (P10275 whole entry T878A, stated change not applied): as the sequence (P10275 whole entry) above, with T878A counted along it
Protein cereblon/Androgen receptor (Homo sapiens, UniProt P10275+Q96SW2, T878A), sequence (Q96SW2 whole entry, stated change not applied): as the sequence (Q96SW2 whole entry) above

VCaP [19] = assay: Antitumor activity against human VCaP cells xenografted in CB17:SCID mouse assessed as tumor growth inhibition at 40 mg/kg, po treated for 37 days relative to control; format: functional; conditions: 888 h, time 37 day, read-out: TGI

**Q.** With `CN1CCN(c2ccc(C(=O)N[C@H]3CC[C@H](N(C)c4ccc(C#N)c(Cl)c4)CC3)cc2)CC1` as the molecule, how does the IC50 (VCaP [1]) read?
**A.** 61 nM

**Q.** With `CN(c1ccc(C#N)c(Cl)c1)[C@H]1CC[C@H](NC(=O)c2ccc(N3CCC(N4CCN(c5ccc6c(c5)C(=O)N(C5CCC(=O)NC5=O)C6=O)CC4)CC3)cc2)CC1` (stereo partly drawn) as the molecule, how does the F [2] read?
**A.** 44%

**Q.** And the concentration at 6 h [3]?
**A.** 208 ng/mL

**Q.** And the concentration at 24 h [4]?
**A.** 65 ng/mL

**Q.** And the concentration at 6 h [5]?
**A.** 67 ng/g

**Q.** What about the concentration at 24 h [6] of the same molecule?
**A.** 4 ng/g

**Q.** What about the concentration at 6 h [7] of the same molecule?
**A.** 306 ng/g

**Q.** And the concentration at 24 h [8]?
**A.** 137 ng/g

**Q.** For `CN(c1ccc(C#N)c(Cl)c1)[C@H]1CC[C@H](NC(=O)c2ccc(N3CCN(CC4CN(c5ccc6c(c5)C(=O)N(C5CCC(=O)NC5=O)C6=O)C4)CC3)cc2)CC1` (stereo partly drawn), which F [2] is on record?
**A.** 30%

**Q.** For `N#Cc1ccc(O[C@H]2CC[C@H](NC(=O)c3ccc(N4CCC(N5CCN(c6ccc7c(c6)C(=O)N(C6CCC(=O)NC6=O)C7=O)CC5)CC4)cc3)CC2)cc1Cl` (stereo partly drawn), which DC50 [9] is on record?
**A.** 0.2 nM

**Q.** What about the half-life [10] of the same molecule?
**A.** 366 min

**Q.** What about the AUC(0-t) [11] of the same molecule?
**A.** 2420 ng·h/mL

**Q.** And the Vd [12]?
**A.** 3 L/kg

**Q.** What about the Tmax [13] of the same molecule?
**A.** 4 h

**Q.** What about the half-life [14] of the same molecule?
**A.** 336 min

**Q.** And the Cmax [15]?
**A.** 207 ng/mL

**Q.** And the AUC(0-t) [16]?
**A.** 2150 ng·h/mL

**Q.** What about the F [2] of the same molecule?
**A.** 30%

**Q.** Which IC50 (VCaP [1]) does the source give for `CC(O)(CS(=O)(=O)c1ccc(N2CCN(C3CCN(c4ccc5c(c4)C(=O)N(C4CCC(=O)NC4=O)C5=O)CC3)CC2)cc1)C(=O)Nc1ccc(C#N)c(C(F)(F)F)c1` (stereo not drawn) here?
**A.** > 1000 nM

**Q.** Which F [2] does the source give for `CN(c1ccc(C#N)c(Cl)c1)[C@H]1CC[C@H](NC(=O)c2ccc(N3CC(N4CCN(c5ccc6c(c5)C(=O)N(C5CCC(=O)NC5=O)C6=O)CC4)C3)cc2)CC1` (stereo partly drawn) here?
**A.** 67%

**Q.** And the IC50 (VCaP [1])?
**A.** 5.1 nM

**Q.** What about the IC50 (LNCaP) of the same molecule?
**A.** 21.7 nM

**Q.** And the inhibition (VCaP [17])?
**A.** Active

**Q.** What about the concentration at 6 h [3] of the same molecule?
**A.** 181 ng/mL

**Q.** And the concentration at 24 h [4]?
**A.** 106 ng/mL

**Q.** And the concentration at 6 h [5]?
**A.** 108 ng/g

**Q.** What about the concentration at 24 h [6] of the same molecule?
**A.** 123 ng/g

**Q.** What about the concentration at 6 h [7] of the same molecule?
**A.** 129 ng/g

**Q.** What about the concentration at 24 h [8] of the same molecule?
**A.** 116 ng/g

**Q.** What about the DC50 [18] of the same molecule?
**A.** 1.3 nM

**Q.** Which DC50 [9] does the source give for `N#Cc1ccc(O[C@H]2CC[C@H](NC(=O)c3ccc(N4CCN(C5CCN(c6ccc7c(c6)C(=O)N(C6CCC(=O)NC6=O)C7=O)CC5)CC4)cc3)CC2)cc1Cl` (stereo partly drawn) here?
**A.** 0.3 nM

**Q.** For `CN(c1ccc(C#N)c(Cl)c1)[C@H]1CC[C@H](NC(=O)c2ccc(N3CCC(CN4CCN(c5ccc6c(c5)C(=O)N(C5CCC(=O)NC5=O)C6=O)CC4)CC3)cc2)CC1` (stereo partly drawn), which F [2] is on record?
**A.** 35%

**Q.** With `N#Cc1ccc(O[C@H]2CC[C@H](NC(=O)c3ccc(NCCCCCCNc4ccc5c(c4)C(=O)N(C4CCC(=O)NC4=O)C5=O)cc3)CC2)cc1Cl` (stereo partly drawn) as the molecule, how does the DC50 [9] read?
**A.** 0.6 nM

**Q.** With `N#Cc1ccc(O[C@H]2CC[C@H](NC(=O)c3ccc(N4CCN(CCNc5ccc6c(c5)C(=O)N(C5CCC(=O)NC5=O)C6=O)CC4)cc3)CC2)cc1Cl` (stereo partly drawn) as the molecule, how does the DC50 [9] read?
**A.** 0.8 nM

**Q.** For `N#Cc1ccc(O[C@H]2CC[C@H](NC(=O)c3ccc(N4CCN(CCCCCNc5ccc6c(c5)C(=O)N(C5CCC(=O)NC5=O)C6=O)CC4)cc3)CC2)cc1Cl` (stereo partly drawn), which DC50 [9] is on record?
**A.** 0.9 nM

**Q.** With `N#Cc1ccc(OC2CCN(C(=O)c3ccc(N4CCC(N5CCN(c6ccc7c(c6)C(=O)N(C6CCC(=O)NC6=O)C7=O)CC5)CC4)cc3)CC2)cc1Cl` (stereo not drawn) as the molecule, how does the IC50 (VCaP [1]) read?
**A.** > 1000 nM

**Q.** With `CNC(=O)c1ccc(N2C(=S)N(c3ccc(C#N)c(C(F)(F)F)c3)C(=O)C2(C)C)cc1F` [ENZALUTAMIDE] as the molecule, how does the inhibition in vivo at 40 mg/kg (VCaP [19]) read?
**A.** 45%

**Q.** For `N#Cc1ccc(O[C@H]2CC[C@H](NC(=O)c3ccc(N4CCN(CCCNc5ccc6c(c5)C(=O)N(C5CCC(=O)NC5=O)C6=O)CC4)cc3)CC2)cc1Cl` (stereo partly drawn), which DC50 [9] is on record?
**A.** 2.7 nM
